Screens deposited in PubChem by several laboratories.
Sampled rows, rich in hits. Any-hit rate of the full collection: about 2.3%.
CHT block: inhibitors of human choline transporter CHT; B-score at 10 µM; Q9GZV3; 310,000 compounds, 0.86% hits; AID 488975; CHT-expressing cells, membrane potential dye, choline response; active compounds read low;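 active = B-score over 3 SD under the library average, and starting fluorescence ratio not unusually high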;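 also: choline stimulus applied at its EC90 after an EC20 pre-addition; B-score computed on integrated fluorescence ratio after choline addition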
pCIP destab: compounds decreasing mouse p/CIP protein stability; decrease of EGFP signal, % at 10 µM; F442A p/CIP-EGFP cells, EGFP fluorescence, 16 h; 290,000 compounds, 0.01% hits; Q05BA5;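 active = EGFP signal decrease of at least 30% at 10 µM or well 3 SD below plate mean, unless failing retest; inactive = the rest, including hits failing retest or dose response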
DSG3 Ab inh: human desmoglein-3 autoantibody binding inhibition | P32926 | DSG3-coupled beads, scFv-anti-DSG3-GFP binding, flow cytometry; active compounds read low | binding (percent of control), % at 10 µM | 310,000 compounds, 0.48% hits | AID 588358;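 active = binding more than 3 SD below its plate's average and above zero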;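 also: hits lower antibody fragment binding to DSG3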
GPR7 antag: antagonists of human GPR7 (neuropeptides B/W receptor 1); P48145; 290,000 compounds, 1.1% hits; inhibition, % at 4.4 µM; GPR7-expressing cells, fluorescence antagonist assay; AID 1861; in the data active = inhibition above about 16%, passing the limit was not always enough;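 also: cells stimulated with the agonist NPW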
CHT PAM: human CHT allosteric activation | Q9GZV3 | CHT-expressing cells, membrane potential dye, choline EC20; active compounds read high; LV-AA mutant CHT in HEK293 cells | B-score at 10 µM | 310,000 compounds, 0.49% hits | AID 488977;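 active = initial fluorescence not abnormally high and integrated response B-score, plate-corrected, over 3 SD above library mean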
T cell HTS: T cell immune modulation candidate. 2C CD8+ T cell-vesicle binding, flow cytometry; active compounds read low. response (vesicle binding), % at 7 µM. 330,000 compounds, 0.068% hits;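 active = response, share of CD8 T cells binding vesicles, and their 90th percentile fluorescence all below set limits, cut at about 80% in these data, passing the limit was not always enough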;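 also: values below 100% mean blocked vesicle binding to the CD8+ T cells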
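Incubation: binding step 1.5 h, 37 °C, antibody labelling 20 min, ice; system: murine 2C transgenic CD8+ T lymphocytes; technique: cytometric PE anti-B7-1 and Alexa647 anti-CD8 signals after 1% paraformaldehyde fixation; also added: QL9-charged Drosophila Ld/ICAM-1/B7-1 vesicles; control set: naked versus QL9-loaded vesicles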
GPR7 antag conf: human GPR7 antagonism, confirmation assay | shares compounds with GPR7 antag | GPR7-expressing cells, calcium fluorescence antagonist mode | inhibition, % at 4.4 µM | 2,400 compounds, 52% hits | AID 1952; in the data active = inhibition above about 24%;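 also: stimulated with the GPR7 agonist NPW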
MCHR1 antagonist: MCHR1 (human) antagonism in GPR7 counter-screen; inhibition, % at 4.4 µM; MCHR1-expressing cells, fluorescence antagonist assay; AID 2148; 2,400 compounds, 62% hits; shares compounds with GPR7 antag; in the data active = inhibition above about 22%
A number is an active result.

Screening Nc1nc(N)c2cc(CNc3ccc(Cl)c(Cl)c3)ccc2n1 returned DSG3 Ab inh inactive.
`COc1ccc2[nH]c(=O)cc(C(=O)O)c2c1` gave CHT block inactive, pCIP destab inactive, DSG3 Ab inh inactive, GPR7 antag inactive, CHT PAM inactive and T cell HTS inactive.
`Cc1cc(NC(=O)CN2C(=O)NC(C)(c3ccc(OC(F)F)cc3)C2=O)no1` (centres undefined) gave CHT block inactive, pCIP destab inactive, DSG3 Ab inh inactive, GPR7 antag 50, CHT PAM inactive, T cell HTS inactive, GPR7 antag conf 51 and MCHR1 antagonist 48.
O=C(CCC1CC(=O)Nc2ccccc21)NCc1ccc(F)cc1 (centres undefined) was read as CHT block inactive, pCIP destab inactive, DSG3 Ab inh inactive, GPR7 antag 33.4, CHT PAM inactive, T cell HTS inactive, GPR7 antag conf inactive and MCHR1 antagonist 23.1.
Screening CCN(CC)S(=O)(=O)c1ccc(Nc2ccc(-c3ccc4c(c3)OCCO4)nn2)cc1 returned CHT block inactive, pCIP destab inactive, DSG3 Ab inh inactive, GPR7 antag inactive, CHT PAM inactive and T cell HTS inactive.
Screening Cc1nonc1OCCNCCNc1ccc([N+](=O)[O-])cc1Cl returned CHT block inactive, pCIP destab inactive, DSG3 Ab inh inactive, GPR7 antag 25, CHT PAM inactive, T cell HTS inactive, GPR7 antag conf inactive and MCHR1 antagonist inactive.
`C=CCSc1nnc2c(n1)OC(c1cccnc1)Nc1ccccc1-2` (centres undefined) gave CHT block inactive, pCIP destab inactive, DSG3 Ab inh inconclusive, GPR7 antag inactive, CHT PAM inactive and T cell HTS inactive.
`CC1(c2ccc(OC(F)F)cc2)NC(=O)N(CC(=O)Nc2cccc(F)c2)C1=O` (centres undefined) gave CHT block inactive, pCIP destab inactive, DSG3 Ab inh inconclusive, GPR7 antag 94, CHT PAM inactive, T cell HTS inactive, GPR7 antag conf 93 and MCHR1 antagonist 92.
`CN(CC(=O)Nc1cccc(F)c1)C(=O)c1ccc(N2CCCCCC2)c([N+](=O)[O-])c1` gave CHT block inactive, DSG3 Ab inh inactive, CHT PAM inactive and T cell HTS inactive.
`COc1ccccc1-c1cc(-c2ccc(O)cc2)nc(N)c1C#N` gave CHT block inactive, pCIP destab inactive, DSG3 Ab inh inactive, GPR7 antag 37, CHT PAM inactive, T cell HTS inactive, GPR7 antag conf inactive and MCHR1 antagonist inactive.
CSc1ccccc1NC(=O)C(C)N(C)CC(=O)N1CCN(Cc2ccccc2)CC1 (centres undefined) was read as DSG3 Ab inh inactive.
Screening CC(=O)Nc1cccc(NC(=O)/C=C/c2ccc(S(=O)(=O)N3CCOCC3)cc2)c1 returned DSG3 Ab inh inactive and T cell HTS inactive.
`O=C(NC12CC3CC(CC(C3)C1)C2)OCCNC1CCCCC1` gave CHT block inactive, pCIP destab inactive, GPR7 antag 26, CHT PAM inactive, T cell HTS inactive, GPR7 antag conf inactive and MCHR1 antagonist inactive.
Screening CC(C)(C)OC(=O)N(Cc1ccccc1)Cc1cccc(OCc2cccc(NC(=O)c3ccccc3)c2)c1 returned DSG3 Ab inh inactive.
CN1/C(=C/c2cc[n+](C)c3ccccc23)C=Cc2ccccc21 was read as pCIP destab inactive, DSG3 Ab inh inactive and GPR7 antag inactive.
Screening Cc1ccc(C2(C)NC(=O)N(CC(=O)N(C)CC(=O)Nc3cccc(F)c3)C2=O)cc1 (centres undefined) returned DSG3 Ab inh inconclusive and T cell HTS inactive.
For C[C@@H]1CN([C@H](C)CO)C(=O)CCCn2nncc2CO[C@@H]1CN(C)C(=O)c1cc(-c2ccccc2)on1 the results were DSG3 Ab inh inactive.
For CN(C(=O)COC(=O)c1cc(S(=O)(=O)N2CCOCC2)c(Cl)cc1Cl)C1CCS(=O)(=O)C1 (centres undefined) the results were CHT block inactive, pCIP destab inactive, DSG3 Ab inh inactive, GPR7 antag 26, CHT PAM inactive, T cell HTS inactive, GPR7 antag conf inactive and MCHR1 antagonist inactive.
For CCN(C(=O)c1ccc(NC(=O)C2CCCCC2C(=O)O)cc1)c1ccccc1 (centres undefined) the results were DSG3 Ab inh inactive.
Screening C=CCn1c2ccccc2c2nnc(SCC(N)=O)nc21 returned CHT block inactive, pCIP destab inactive, DSG3 Ab inh inactive, GPR7 antag inactive, CHT PAM inactive and T cell HTS inactive.
For COc1ccc(CCNC(=O)CN(Cc2ccc(Cl)cc2)S(C)(=O)=O)cc1 the results were CHT block inactive, pCIP destab inactive, DSG3 Ab inh inactive, GPR7 antag 25, CHT PAM inactive, T cell HTS inactive, GPR7 antag conf inactive and MCHR1 antagonist inactive.
`O=[N+]([O-])c1cccc(-c2nc3ccccc3s/c2=N/O)c1` gave CHT block inactive, pCIP destab inactive, DSG3 Ab inh inactive, GPR7 antag inactive, CHT PAM inactive, T cell HTS inactive, GPR7 antag conf 45 and MCHR1 antagonist 40.
For Cc1ccc2[nH]c3c(c2c1)CCc1cn[nH]c1-3 the results were CHT block inactive, pCIP destab inactive, DSG3 Ab inh inactive, GPR7 antag 23, CHT PAM inactive, T cell HTS inactive, GPR7 antag conf inactive and MCHR1 antagonist 24.
`Cc1nc(C)c(C(=O)Nc2ccccc2)s1` gave CHT block inactive, pCIP destab inactive, DSG3 Ab inh inactive, GPR7 antag 21.6, CHT PAM inactive, T cell HTS inactive, GPR7 antag conf inactive and MCHR1 antagonist inactive.
CSc1nc2ccccc2n1CC(=O)Nc1cc(C(F)(F)F)ccc1N1CCOCC1 was read as CHT block inactive, pCIP destab inactive, DSG3 Ab inh inactive, GPR7 antag 36.5, CHT PAM inactive, T cell HTS inactive, GPR7 antag conf 38.3 and MCHR1 antagonist 25.8.
`C[C@@H]1CN([C@@H](C)CO)C(=O)c2cc(NC(=O)C3CCCCC3)ccc2O[C@@H](C)CCCCO[C@@H]1CN(C)Cc1ccncc1` gave DSG3 Ab inh inactive.
For Fc1ccc(NC(=S)SCc2ccc3c(c2)OCO3)cc1F the results were DSG3 Ab inh inactive.
